# According to ChEMBL document CHEMBL1821569, “Synthesis of novel 1,2,5-trisubstituted benzimidazoles as potential antitumor agents” (2011):
# Legend:
# Type in all cases: functional
# HOP-62 = test: Antitumor activity against human HOP62 cells after 48 hrs by SRB assay; settings: HOP-62, 48 h
# Procedure, shortened: (§1)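 NCI 60-cell-line secondary screen. Cells were exposed continuously to drug for 48 h at five concentration levels (100, 10, 1.0, 0.1 and 0.01). Growth was estimated by sulforhodamine B protein staining. GI50 is the concentration giving a 50% reduction in net protein increase versus untreated control cells over the incubation. TGI (total growth inhibition) and LC50 (50% cell kill) were also derived.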
# MOLT-4 = test: Antitumor activity against human MOLT4 cells after 48 hrs by SRB assay; settings: MOLT-4, 48 h; procedure, shortened: as §1
# K562 = test: Antitumor activity against human K562 cells after 48 hrs by SRB assay; settings: K562, 48 h; procedure, shortened: as §1
# NCI-H322M = test: Antitumor activity against human NCI-H322M cells after 48 hrs by SRB assay; procedure, shortened: as §1
# A549 = test: Antitumor activity against human A549 cells after 48 hrs by SRB assay; settings: A549, 48 h; procedure, shortened: as §1
# HT-29 = test: Antitumor activity against human HT-29 cells after 48 hrs by SRB assay; settings: HT-29, 48 h; procedure, shortened: as §1
# KM12 = test: Antitumor activity against human KM12 cells after 48 hrs by SRB assay; settings: KM12, 48 h; procedure, shortened: as §1
# SW-620 = test: Antitumor activity against human SW620 cells after 48 hrs by SRB assay; settings: SW-620, 48 h
# Procedure, shortened: (§2)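 NCI 60-cell-line secondary screen. Continuous 48 h exposure at five concentration levels. Cell growth estimated by sulforhodamine B protein staining. GI50 taken as the concentration giving 50% reduction in net protein increase relative to untreated control cells over the incubation. TGI (total growth inhibition) and LC50 (50% cell kill) were also derived.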
# HCC 2998 = test: Antitumor activity against human HCC2998 cells after 48 hrs by SRB assay; settings: HCC 2998, 48 h
# Procedure, shortened: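 NCI 60-cell-line secondary screen: continuous drug exposure for 48 h at five concentration levels (100, 10, 1.0, 0.1 and 0.01). Cell growth was estimated by sulforhodamine B (SRB) protein staining. GI50 is the concentration giving a 50% reduction in net protein increase relative to untreated control cells during the incubation. TGI and LC50 were derived from the same data.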
# SF-295 = test: Antitumor activity against human SF295 cells after 48 hrs by SRB assay; settings: SF-295, 48 h; procedure, shortened: as §1
# SF-539 = test: Antitumor activity against human SF539 cells after 48 hrs by SRB assay; settings: SF-539, 48 h; procedure, shortened: as §1
# U-251 = test: Antitumor activity against human U251 cells after 48 hrs by SRB assay; settings: U-251, 48 h; procedure, shortened: as §2
# SNB-19 = test: Antitumor activity against human SNB19 cells after 48 hrs by SRB assay; settings: SNB-19, 48 h; procedure, shortened: as §1
# SNB-75 = test: Antitumor activity against human SNB75 cells after 48 hrs by SRB assay; settings: SNB-75, 48 h; procedure, shortened: as §1
# MDA-MB-435 = test: Antitumor activity against human MDA-MB-435 cells after 48 hrs by SRB assay; settings: MDA-MB-435, 48 h; procedure, shortened: as §1
# UACC-257 = test: Antitumor activity against human UACC257 cells after 48 hrs by SRB assay; settings: UACC-257, 48 h; procedure, shortened: as §2
# UACC-62 = test: Antitumor activity against human UACC62 cells after 48 hrs by SRB assay; settings: UACC-62, 48 h; procedure, shortened: as §2
# SK-MEL-2 = test: Antitumor activity against human SK-MEL-2 cells after 48 hrs by SRB assay; settings: SK-MEL-2, 48 h; procedure, shortened: as §1
# M14 = test: Antitumor activity against human M14 cells after 48 hrs by SRB assay; settings: M14, 48 h; procedure, shortened: as §1
# OVCAR-3 = test: Antitumor activity against human OVCAR3 cells after 48 hrs by SRB assay; settings: OVCAR-3, 48 h; procedure, shortened: as §1
# OVCAR-5 = test: Antitumor activity against human OVCAR5 cells after 48 hrs by SRB assay; settings: OVCAR-5, 48 h; procedure, shortened: as §1
# ACHN = test: Antitumor activity against human ACHN cells after 48 hrs by SRB assay; procedure, shortened: as §1
# CAKI-1 = test: Antitumor activity against human Caki1 cells after 48 hrs by SRB assay; settings: CAKI-1, 48 h; procedure, shortened: as §1
# RXF 393 = test: Antitumor activity against human RXF393 cells after 48 hrs by SRB assay; settings: RXF 393, 48 h; procedure, shortened: as §1
# DU-145 = test: Antitumor activity against human DU145 cells after 48 hrs by SRB assay; settings: DU-145, 48 h; procedure, shortened: as §1
# PC-3 = test: Antitumor activity against human PC3 cells after 48 hrs by SRB assay; settings: PC-3, 48 h; procedure, shortened: as §1
# MCF7 = test: Antitumor activity against human MCF7 cells after 48 hrs by SRB assay; settings: MCF7, 48 h; procedure, shortened: as §1
# MDA-MB-231 = test: Antitumor activity against human MDA-MB-231 cells after 48 hrs by SRB assay; settings: MDA-MB-231, 48 h; procedure, shortened: as §1
# BT-549 = test: Antitumor activity against human BT549 cells after 48 hrs by SRB assay; settings: BT-549, 48 h; procedure, shortened: as §1
# T47D = test: Antitumor activity against human T47D cells after 48 hrs by SRB assay; procedure, shortened: as §2
# [1] = read-out: LC50 (the source's name)
smiles,measurement,setting,value
COC(=O)c1ccc2c(c1)nc(-c1ccc(Cl)cc1)n2-c1cc(C(C)(C)C)[nH]n1,GI50,HOP-62,3.41 µM
same,LC50 (concentration giving 50% cell kill),HOP-62,> 100 µM
same,TGI,HOP-62,21 µM
same,GI50,MOLT-4,5.48 µM
same,LC50 (50% net cell kill),MOLT-4,> 100 µM
same,TGI,MOLT-4,> 100 µM
same,GI50,K562,4.2 µM
same,TGI,K562,> 100 µM
same,CC50,K562; [1],> 100 µM
same,GI50,NCI-H322M,10.4 µM
same,LC50 (50% cell kill),NCI-H322M,> 100 µM
same,TGI,NCI-H322M,86.4 µM
same,GI50,A549,4.03 µM
same,TGI,A549,94.5 µM
same,CC50,A549; [1],> 100 µM
same,GI50,HT-29,3.65 µM
same,LC50 (50% cell kill),HT-29,> 100 µM
same,TGI,HT-29,15.4 µM
same,GI50,KM12,2.12 µM
same,TGI,KM12,6.07 µM
same,CC50,KM12; [1],> 100 µM
same,GI50,SW-620,3.24 µM
same,TGI,SW-620,> 100 µM
same,CC50,SW-620; [1],> 100 µM
same,GI50,HCC 2998,3.9 µM
same,TGI,HCC 2998,19.8 µM
same,CC50,HCC 2998; [1],> 100 µM
same,GI50,SF-295,2.48 µM
same,TGI,SF-295,8.98 µM
same,CC50,SF-295; [1],> 100 µM
same,GI50,SF-539,2.54 µM
same,TGI,SF-539,8.95 µM
same,CC50,SF-539; [1],0.521 µM
same,GI50,U-251,4.13 µM
same,TGI,U-251,22.7 µM
same,CC50,U-251; [1],> 100 µM
same,GI50,SNB-19,4.31 µM
same,TGI,SNB-19,> 100 µM
same,CC50,SNB-19; [1],> 100 µM
same,GI50,SNB-75,2.14 µM
same,TGI,SNB-75,12.6 µM
same,CC50,SNB-75; [1],> 100 µM
same,GI50,MDA-MB-435,1.19 µM
same,TGI,MDA-MB-435,5 µM
same,CC50,MDA-MB-435; [1],0.505 µM
same,GI50,UACC-257,4.97 µM
same,TGI,UACC-257,22.9 µM
same,CC50,UACC-257; [1],0.967 µM
same,GI50,UACC-62,2.01 µM
same,TGI,UACC-62,7.78 µM
same,CC50,UACC-62; [1],0.463 µM
same,GI50,SK-MEL-2,3.89 µM
same,TGI,SK-MEL-2,18.1 µM
same,CC50,SK-MEL-2; [1],> 100 µM
same,GI50,M14,2.9 µM
same,TGI,M14,8.22 µM
same,CC50,M14; [1],0.758 µM
same,GI50,OVCAR-3,2.35 µM
same,TGI,OVCAR-3,6.13 µM
same,CC50,OVCAR-3; [1],0.915 µM
same,GI50,OVCAR-5,12.9 µM
same,TGI,OVCAR-5,60.1 µM
same,CC50,OVCAR-5; [1],> 100 µM
same,GI50,ACHN,3 µM
same,TGI,ACHN,9.34 µM
same,CC50,ACHN; [1],> 100 µM
same,GI50,CAKI-1,2.25 µM
same,TGI,CAKI-1,12.8 µM
same,CC50,CAKI-1; [1],> 100 µM
same,GI50,RXF 393,1.57 µM
same,TGI,RXF 393,5.77 µM
same,CC50,RXF 393; [1],0.569 µM
same,GI50,DU-145,3.7 µM
same,TGI,DU-145,25.8 µM
same,CC50,DU-145; [1],> 100 µM
same,GI50,PC-3,2.93 µM
same,TGI,PC-3,15.7 µM
same,CC50,PC-3; [1],> 100 µM
same,GI50,MCF7,2.79 µM
same,TGI,MCF7,12.3 µM
same,CC50,MCF7; [1],> 100 µM
same,GI50,MDA-MB-231,4.62 µM
same,TGI,MDA-MB-231,27 µM
same,CC50,MDA-MB-231; [1],> 100 µM
same,GI50,BT-549,3.35 µM
same,TGI,BT-549,11.2 µM
same,CC50,BT-549; [1],0.595 µM
same,GI50,T47D,3.64 µM
same,TGI,T47D,> 100 µM
same,CC50,T47D; [1],> 100 µM
